Measurements pooled from the literature.
Matrix: plasma

| Compound | test system | setting | Cmax |
| --- | --- | --- | --- |
| N#Cc1cccc(-c2ccc3ncc(-c4cc(F)cc(F)c4)c(N4CCC(N)CC4)c3c2)c1O | male human | oral, 20 mg, single dose | 162 ng/mL |
| COc1ccc(F)cc1C(=O)NCc1ccc(-c2nn([C@@H](C)C(F)(F)F)c(N)c2C(N)=O)cc1 | male human | oral, 200 mg, single dose | 4490 ng/mL |
| CC(=O)N(C)[C@H]1CCN(C(=O)c2cnc3c(c2)C[C@](C)(c2ccc(F)cc2)N3)C1 | male human | oral, 30 mg, multiple doses, once daily, steady state | 797 nM |
| COc1ccc(-c2c(Nc3ccccn3)[nH]c3c(C4=CCCCC4)c(-c4ccccc4)nn3c2=O)cc1 | human | oral, 100 mg once daily, multiple doses, patients | 3490 ng/mL |
| Cc1cc(-c2nccc3c2ccn3CC(=O)Nc2ccc(-c3cnccn3)cn2)ccn1 | human | oral, 7 mg, single dose | 57.4 nM |
| OC[C@H]1O[C@@H](c2cc(Cc3ccc(C4CC4)cc3)c(Cl)c3c2CCO3)[C@H](O)[C@@H](O)[C@@H]1O | human | oral, 0.3 mg, single dose, fasted | 4.5 ng/mL |
| CC(C)n1c(C2CCNCC2)nc2c([N+](=O)[O-])c(Br)c(Br)cc21 | human | oral, 25 mg, patients | 8.77 ng/mL |
| O=C(COc1ccc(Cl)cc1)NC12CC(c3nnc([C@H]4C[C@@H](OC(F)(F)F)C4)o3)(C1)C2 | human | oral, 260 mg, multiple doses, once daily, steady state, healthy volunteers | 18600 nM |
| C=CC(=O)NC1CCN(c2ncc3ncnc(Nc4ccc(Oc5ccc6c(c5)ncn6C)c(C)c4)c3n2)CC1 | male human | oral, 60 mg, single dose, healthy volunteers | 1160 nM |
| COc1ccc2c(c1)CN(C(=O)CCN1CCC(Cc3ccccc3)CC1)CC[S@@+]2[O-] | male human | intravenous, 0.6 mg/kg, healthy volunteers | 1310 ng/mL |
